Source: PubChem
This is a sample that favours compounds with a hit; in the whole collection about 0.85% have one here.
CRFR2-BP ag = agonists of CRF-BP/CRF-R2 complex, primary screen, cell-based, HEK293, calcium dye fluorescence, uHTS; AID 588473, 2011; calcium dye fluorescence (FLIPR); percent of saturating CRF peptide response; activation, % at 13.2 µM; 0.46% of 350,000 active; CRF-binding protein / CRF receptor 2 complex (human);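 active = activation of at least 50%, plus an integration ratio under a set limit after plate pattern correction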
OXTR agonist = human OXTR agonists, primary screen, fluorescence, CHO-OTR cells, Fluo-8 calcium | Oxytocin receptor (Homo sapiens), P30559 | Fluo-8 calcium fluorescence; normalized: DMSO 0%, oxytocin 100% | activation, % at 3 µM | 0.32% of 320,000 active;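 active = activation above the mean of all tested compounds plus 3 SD, cutoff set per screening run, cut at about 20% in these data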;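 also: peak over basal fluorescence ratio from a 100 s FLIPR kinetic read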
zfTRPN1 agonist = zebrafish TRPN1 channel agonists, primary screen, cell-based, HEK293, calcium fluorescence. transient receptor potential cation channel N1 (TRPN1/NompC), Danio rerio. HEK293 zebrafish TRPN1-YFP, Fluo-8 calcium fluorescence; 100% = response to 87 µM carbachol. activation, % at 3 µM. 0.18% of 220,000 active. AID 1424, 2008;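 active = activation above its plate's cutoff, the mean activation of test wells on that plate plus 3 SD, cut at about 19% in these data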
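Material: zebrafish TRPN1-YFP in HEK293 cells; Doses: single test compound dose, 3 µM nominal, 0.3% DMSO; Timing: dye loading 1 h at 37 °C, then 30 min room temperature; Technique: intracellular calcium fluorescence with Fluo-8; Benchmarks: high carbachol 87 µM, low DMSO alone.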
OXTR potentiate = human OXTR potentiators, primary screen, fluorescence, CHO-OTR cells, Fluo-8 calcium | Oxytocin receptor (Homo sapiens), P30559 | Fluo-8 calcium fluorescence, potentiator mode; 0% = oxytocin EC15, 100% = EC100 | activation, % at 3 µM | 0.061% of 320,000 active | AID 2445, 2010;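 active = activation above that plate's cutoff, the mean activation of tested compounds plus 3 SD, cut at about 6.6% in these data, passing the limit was not always enough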
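System: human OTR in CHO cells / Also added: sub-maximal oxytocin, roughly EC15 / Control set: EC15 oxytocin low, 75 nM oxytocin high / Schedule: 6 min compound pre-incubation at room temperature, 100 s kinetic read / Compound: single-point 3.0 µM / Replication: singlicate / Technique: Fluo-8 calcium dye fluorescence / Read-out basis: % activation of max/min ratio relative to oxytocin controls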
TRPML3 agonist = human TRPML3 channel agonists, primary screen, cell-based, HEK293 TRPML3-YFP, Fluo-8 calcium fluorescence, 3 µM | Mucolipin-3 (Homo sapiens), Q8TDD5 | 100% = the carbachol control signal | 0.29% of 220,000 active | activation, % at 3 µM;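 active = activation above its plate's cutoff, the mean activation of the plate's test wells plus 3 SD, cut at about 12% in these data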
Target sequence (Q8TDD5 whole entry, looked up): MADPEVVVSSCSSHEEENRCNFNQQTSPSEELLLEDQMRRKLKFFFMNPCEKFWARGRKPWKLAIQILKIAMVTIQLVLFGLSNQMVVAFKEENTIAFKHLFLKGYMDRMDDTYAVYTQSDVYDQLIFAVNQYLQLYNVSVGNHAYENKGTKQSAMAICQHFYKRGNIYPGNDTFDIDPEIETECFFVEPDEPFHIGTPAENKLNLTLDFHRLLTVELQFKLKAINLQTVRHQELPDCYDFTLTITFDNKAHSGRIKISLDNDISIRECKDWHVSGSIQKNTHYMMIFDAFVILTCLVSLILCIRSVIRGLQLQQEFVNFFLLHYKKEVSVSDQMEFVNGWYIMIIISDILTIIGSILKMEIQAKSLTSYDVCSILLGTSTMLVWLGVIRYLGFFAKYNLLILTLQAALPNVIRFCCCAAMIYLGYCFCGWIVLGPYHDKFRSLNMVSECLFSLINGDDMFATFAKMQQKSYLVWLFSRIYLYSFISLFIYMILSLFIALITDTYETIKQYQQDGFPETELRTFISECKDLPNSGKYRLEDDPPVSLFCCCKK
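Test system: HEK293 cells stably carrying human TRPML3-YFP; Doses: single dose, 3 µM final nominal compound, 0.3% DMSO final; Schedule: dye loading 1 h 37 °C then 30 min ambient, 125 s read; Technique: Fluo-8 calcium fluorescence; Benchmarks: high control carbachol 87 µM, low control DMSO.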
V1aR counter = agonists of human V1a receptor, primary screen, counter-screen for OXTR agonist project, fluorescence, CHO-V1R cells. Fluo-8 calcium fluorescence, agonist mode; 0% DMSO, 100% 3 nM vasopressin. Vasopressin V1a receptor (Homo sapiens), P37288. activation, % at 3 µM. 0.25% of 320,000 active. AID 2797, 2010;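 active = activation above the mean activation of all tested compounds plus 3 SD, per screening run, cut at about 20% in these data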;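 also: signal is peak over basal fluorescence ratio across a 100 second FLIPR read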
A number is an active result.

For COc1ccc(CNCCc2c(C)[nH]c3ccc(OC(F)(F)F)cc23)c(OC)c1 the results were CRFR2-BP ag inactive, OXTR agonist 40.6, OXTR potentiate inactive and V1aR counter 41.0.
Screening CCCCn1c(O)c(C(CC)=NCCc2ccccc2)c(=O)[nH]c1=O returned CRFR2-BP ag inactive, OXTR agonist inactive, zfTRPN1 agonist inactive, OXTR potentiate inactive, TRPML3 agonist inactive and V1aR counter inactive.
`O=[N+]([O-])c1ccc(N2CCCCCC2)c2nonc12` gave CRFR2-BP ag 191.5, OXTR agonist 412.8, OXTR potentiate inactive and V1aR counter 534.2.
For O=C1NC(=S)SC1=Cc1ccc(N(CCCl)CCCl)cc1 the results were CRFR2-BP ag 88.1.
For CCCCn1c(O)c(C(=O)/C=C/c2c[nH]c3ccccc23)c(=O)[nH]c1=O the results were CRFR2-BP ag 130.1, OXTR agonist inactive, zfTRPN1 agonist inactive, OXTR potentiate inactive, TRPML3 agonist inactive and V1aR counter inactive.
For Cc1c2ccncc2c(C)c2c1[nH]c1ccccc12 the results were CRFR2-BP ag 101.0, OXTR agonist inactive, zfTRPN1 agonist inactive, OXTR potentiate inactive, TRPML3 agonist inactive and V1aR counter inactive.
`CCc1ccccc1N1C(=O)/C(=C/c2ccc(N3CCN(C)CC3)o2)C(=O)NC1=S` gave CRFR2-BP ag 55.3, OXTR agonist inactive, zfTRPN1 agonist inactive, OXTR potentiate inactive, TRPML3 agonist inactive and V1aR counter inactive.
`O=[N+]([O-])c1ccc(N2CCCCC2)c2ncccc12` gave CRFR2-BP ag inactive, OXTR agonist inactive, zfTRPN1 agonist inactive, OXTR potentiate inactive, TRPML3 agonist inactive and V1aR counter inactive.
CN(C)c1ccc(N=Cc2c(O)n(CCC3=CCCCC3)c(=O)[nH]c2=O)cc1 was read as CRFR2-BP ag inactive, OXTR agonist inactive, zfTRPN1 agonist inactive, OXTR potentiate inactive, TRPML3 agonist inactive and V1aR counter inactive.
Screening C=CCn1c(O)c(/C=N/N2CCCCC2)c(=O)[nH]c1=O returned CRFR2-BP ag inactive, OXTR agonist inactive, zfTRPN1 agonist inactive, OXTR potentiate inactive, TRPML3 agonist inactive and V1aR counter inactive.
For Cc1nn(Cc2ccccc2)c(Cl)c1C(=O)OCC(=O)NCC1CCCO1 (stereo not drawn) the results were CRFR2-BP ag inactive, OXTR agonist inactive, zfTRPN1 agonist inactive, OXTR potentiate inactive, TRPML3 agonist inactive and V1aR counter inactive.
For Cn1c(O)c(C=Nc2ccc(Br)cc2)c(=O)n(C)c1=O the results were CRFR2-BP ag inactive, OXTR agonist inactive, OXTR potentiate inactive and V1aR counter inactive.
For COC(=O)C1=C(c2ccc(F)cc2F)C[C@@H]2CC[C@H]1N2C(=O)N1CCC(O)(c2ccc(Cl)cc2)CC1 the results were CRFR2-BP ag inactive, OXTR agonist inactive, OXTR potentiate inactive and V1aR counter inactive.
C/C=C(\C)C(=O)OC1C(C)=C2C(C1OC(=O)CCCCC)C(C)(OC(C)=O)CC(OC(=O)CCC)C1(O)C2OC(=O)C1(C)O (stereo not drawn) was read as OXTR agonist 62.3, OXTR potentiate inactive and V1aR counter 65.2.
For COC(=O)N(C)c1ccc(C(O)(C(=O)OC)C(F)(F)F)cc1 (stereo not drawn) the results were CRFR2-BP ag inactive, OXTR agonist inactive, zfTRPN1 agonist inactive, OXTR potentiate inactive, TRPML3 agonist inactive and V1aR counter inactive.
Screening CC1(C)CN=C(Nc2ccc(F)c(F)c2)S1 returned CRFR2-BP ag inactive, OXTR agonist inactive, zfTRPN1 agonist inactive, OXTR potentiate inactive, TRPML3 agonist inactive and V1aR counter inactive.
c1ccc2c(c1)[nH]c1cnccc12 was read as CRFR2-BP ag inactive, OXTR agonist inactive, zfTRPN1 agonist inactive, OXTR potentiate inactive, TRPML3 agonist inactive and V1aR counter inactive.
CC1(C)CN=C(Nc2ccc(F)c(Cl)c2)S1 was read as CRFR2-BP ag inactive, OXTR agonist inactive, zfTRPN1 agonist inactive, OXTR potentiate inactive, TRPML3 agonist inactive and V1aR counter 27.0.
C=CCN1CCC2(C)c3cc(O)ccc3CC1C2C (stereo not drawn) was read as CRFR2-BP ag 63.3, OXTR agonist inactive, OXTR potentiate inactive and V1aR counter inactive.
`Cn1c(O)c(/C=C/C=Nc2ccccc2)c(=O)n(C)c1=S` gave CRFR2-BP ag 55.0, OXTR agonist 93.0, zfTRPN1 agonist inactive, OXTR potentiate inactive, TRPML3 agonist inactive and V1aR counter 47.4.
`CCN(CC)c1ccc(N=Cc2c(O)n(CCC3=CCCCC3)c(=O)[nH]c2=O)cc1` gave CRFR2-BP ag 115.3, OXTR agonist inactive, zfTRPN1 agonist inactive, OXTR potentiate inactive, TRPML3 agonist inactive and V1aR counter inactive.
`COC(=O)Cn1cc(/C=C2\C(=O)NC(=O)N(c3ccccc3)C2=O)c2ccccc21` gave CRFR2-BP ag 87.3, OXTR agonist inactive, OXTR potentiate inactive and V1aR counter inactive.
For Cc1cccc(N2C(=O)/C(=C/c3ccc(N4CCN(C)CC4)o3)C(=O)NC2=S)c1C the results were CRFR2-BP ag 50.6, OXTR agonist inactive, zfTRPN1 agonist inactive, OXTR potentiate inactive, TRPML3 agonist inactive and V1aR counter inactive.
CCC(C)c1ccc(N2C(=O)NC(=O)/C(=C/c3cccn3CCOc3ccc(C)cc3)C2=O)cc1 (stereo not drawn) was read as CRFR2-BP ag 60.4, OXTR agonist inactive, zfTRPN1 agonist inactive, OXTR potentiate inactive, TRPML3 agonist inactive and V1aR counter inactive.
Screening CCC1C2Cc3ccc(O)cc3C1(CC)CCN2C (stereo not drawn) returned CRFR2-BP ag inactive.
Screening Cn1c(O)c(C=Nc2ccccc2Sc2ccccc2)c(=O)n(C)c1=O returned CRFR2-BP ag inactive, OXTR agonist inactive, zfTRPN1 agonist inactive, OXTR potentiate inactive, TRPML3 agonist inactive and V1aR counter inactive.
CC/C(=C\C=C\[C@@H]1C=C[C@@H]2CCC[C@H]2[C@@H]1C(=O)c1ccc[nH]1)[C@@H]1O[C@@H]([C@@H](C)C(=O)O)CC[C@@H]1C was read as CRFR2-BP ag 66.9, OXTR agonist inactive, zfTRPN1 agonist inactive, OXTR potentiate inactive, TRPML3 agonist inactive and V1aR counter inactive.
O=[N+]([O-])c1ccc(NCc2ccccc2)c2nonc12 was read as CRFR2-BP ag 493.2, OXTR agonist 692.8, zfTRPN1 agonist 332.1, OXTR potentiate inactive, TRPML3 agonist 215.7 and V1aR counter 691.5.
